{
  "source": "ChEMBL document CHEMBL5223176",
  "about": "“Design, synthesis, docking, and biochemical characterization of non-nucleoside SARS-CoV-2 RdRp inhibitors” (Bioorg Med Chem, 2023)",
  "key": {"[1]": {"assay": "Metabolic stability in mouse liver microsomes assessed as half life preincubated with microsomes for 15 mins followed by NADPH addition and measured upto 60 mins by LC-MS/MS analysis", "type": "ADME, Microsome", "conditions": "time < 75 min", "procedure,_shortened": "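Compound at 4.6 µM final preincubated 15 min at 37 °C with mouse liver microsomes in 0.1 M Tris-HCl pH 7.4, then NADPH, G6P, G6PDH and MgCl2 added; sampled at 0, 5, 15, 30, 60 min into cold acetonitrile with internal standard. LC-MS/MS with positive ESI; percent remaining versus t = 0; half-life from one-phase decay non-linear regression.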"}, "[2]": {"assay": "Metabolic stability in mouse plasma assessed as half life measured upto 120 mins by LC-MS/MS analysis", "type": "ADME, cell-free", "procedure,_shortened": "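Compound at 2 µM final incubated at 37 °C for up to 2 h in mouse plasma with 5 % DMSO; sampled at 0, 5, 15, 30, 60, 120 min into cold acetonitrile with internal standard, centrifuged, supernatant diluted 1:1 with water and quantified by LC-MS/MS.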"}, "[3]": {"system": "HEK293", "assay": "Cytotoxicity against HEK293 cells assessed as inhibition of cell growth at 100 uM incubated for 24 to 48 hrs by MTT assay", "type": "toxicity, cell-based", "conditions": "human, hek293, 100 µM, time 24-48 hrs", "procedure,_shortened": "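HEK-293 cells grown in DMEM with 2 mM L-glutamine, 10 % heat-inactivated FBS, 1 % penicillin/streptomycin, 37 °C, 5 % CO2; seeded 10,000 cells/well, treated 24 h after seeding for 24 or 48 h, vehicle DMSO 0.5 % final. MTT 0.5 mg/ml for 2 h, formazan dissolved in ethanol, absorbance 570 nm (ref 650 nm); 8 serial dilutions in triplicate, three independent experiments, mean ± SD.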"}, "[4]": {"assay": "Kinetic solubility of the compound in pH 7.4 PBS incubated for 24 hrs by UPLC/MS analysis", "type": "physicochemical", "conditions": "buffer, pH 7.4, 24 h"}, "[5]": {"biological_target": "Replicase polyprotein 1ab (Severe acute respiratory syndrome coronavirus 2) (UniProt P0DTD1)", "assay": "(§1) Inhibition of SARS-CoV-2 RdRp using ATP substrate preincubated with compound for 30 mins followed by substrate addition and measured after 30 mins by Alphascreen microplate reader analysis", "conditions": "time 60.0 min"}, "[6]": {"system": "SARS-CoV-2", "assay": "Antiviral activity against SARS-CoV-2 human/Czech Republic/951/2020 infected in African green monkey Vero cells pretreated […] followed by viral infection and measured after 48 hrs by viral titer reduction assay", "type": "functional, organism-based", "conditions": "Severe acute respiratory syndrome coronavirus 2, human/Czech Republic/951/2020, Vero"}, "[7]": {"biological_target": "Replicase polyprotein 1ab (Severe acute respiratory syndrome coronavirus 2, UniProt P0DTD1)", "assay": "as §1"}},
  "note": "The source made the active and inactive calls. The calls are words filed in the database; no cut-off is given here.",
  "data": [
    {"smiles": "O=c1cc(-c2ccc(O)c(O)c2)oc2cc(O)cc(O)c12", "note": "[LUTEOLIN]", "values": [
      {"measurement": "half-life", "setting": "[1]", "value": "> 2", "unit": "h"},
      {"measurement": "half-life", "setting": "[2]", "value": "> 1", "unit": "h"}
    ]},
    {"smiles": "CCCCOc1c(-c2ccc(O)c(O)c2)oc2cc(O)cc(O)c2c1=O", "values": [
      {"measurement": "half-life", "setting": "[1]", "value": "> 2", "unit": "h"},
      {"measurement": "Activity", "setting": "[3]", "value": "Non-Toxic"},
      {"measurement": "half-life", "setting": "[2]", "value": "> 1", "unit": "h"},
      {"measurement": "Kinetic_solubility", "setting": "[4]", "value": 156, "unit": "µM"}
    ]},
    {"smiles": "O=C(NCCNC(=S)Nc1ccc(O)c(O)c1)c1cc(=O)c2c(O)cccc2o1", "values": [
      {"measurement": "Kinetic_solubility", "setting": "[4]", "value": "< 1", "unit": "µM"}
    ]},
    {"smiles": "O=c1cc(C(CCCC(F)(F)F)c2ccc(O)c(O)c2)oc2cccc(O)c12", "note": "(stereo not drawn)", "values": [
      {"measurement": "inhibition", "setting": "[5]", "value": "inactive"}
    ]},
    {"smiles": "O=C(N[C@@H](Cc1ccc(O)cc1)C(=O)O)c1cc(-c2ccccc2)c(=O)n2c1sc1ccc(OC3CCCCC3)cc12", "values": [
      {"measurement": "EC50", "setting": "[6]", "value": 0.65, "unit": "µM"}
    ]},
    {"smiles": "O=c1cc(Cc2ccc(O)c(O)c2)oc2cccc(O)c12", "values": [
      {"measurement": "half-life", "setting": "[1]", "value": "> 2", "unit": "h"},
      {"measurement": "half-life", "setting": "[2]", "value": "> 1", "unit": "h"},
      {"measurement": "Kinetic_solubility", "setting": "[4]", "value": 63, "unit": "µM"}
    ]},
    {"smiles": "CC(c1ccc(O)c(O)c1)c1cc(=O)c2c(O)cccc2o1", "note": "(stereo not drawn)", "values": [
      {"measurement": "half-life", "setting": "[1]", "value": "> 2", "unit": "h"},
      {"measurement": "Activity", "setting": "[3]", "value": "Non-Toxic"},
      {"measurement": "half-life", "setting": "[2]", "value": "> 1", "unit": "h"},
      {"measurement": "Kinetic_solubility", "setting": "[4]", "value": 165, "unit": "µM"}
    ]},
    {"smiles": "O=c1cc(/C=C/c2ccc(O)c(O)c2)oc2cccc(O)c12", "values": [
      {"measurement": "Kinetic_solubility", "setting": "[4]", "value": "< 1", "unit": "µM"}
    ]},
    {"smiles": "O=C(Oc1ccc(O)c(O)c1)c1cc(=O)c2c(O)cccc2o1", "values": [
      {"measurement": "Kinetic_solubility", "setting": "[4]", "value": "< 1", "unit": "µM"}
    ]},
    {"smiles": "O=c1c(O)c(-c2ccc(O)c(O)c2)oc2cc(O)cc(O)c12", "note": "[QUERCETIN]", "values": [
      {"measurement": "half-life", "setting": "[1]", "value": 0.117, "unit": "h"},
      {"measurement": "half-life", "setting": "[2]", "value": "> 1", "unit": "h"}
    ]},
    {"smiles": "CCCCc1c(-c2ccc(O)c(O)c2)oc2cc(O)cc(O)c2c1=O", "values": [
      {"measurement": "IC50", "setting": "[7]", "value": 6, "unit": "µM"},
      {"measurement": "Kinetic_solubility", "setting": "[4]", "value": "< 1", "unit": "µM"}
    ]},
    {"smiles": "O=C(Nc1ccc(O)c(O)c1)c1cc(=O)c2c(O)cccc2o1", "values": [
      {"measurement": "half-life", "setting": "[1]", "value": 1.38, "unit": "h"},
      {"measurement": "half-life", "setting": "[2]", "value": 1, "unit": "h"},
      {"measurement": "Kinetic_solubility", "setting": "[4]", "value": 65, "unit": "µM"}
    ]},
    {"smiles": "O=c1c(OCCCO)c(-c2ccc(O)c(O)c2)oc2cc(O)cc(O)c12", "values": [
      {"measurement": "half-life", "setting": "[1]", "value": 1.5, "unit": "h"},
      {"measurement": "Activity", "setting": "[3]", "value": "Non-Toxic"},
      {"measurement": "half-life", "setting": "[2]", "value": 1, "unit": "h"}
    ]},
    {"smiles": "CCCCC(c1ccc(O)c(O)c1)c1cc(=O)c2c(O)cccc2o1", "note": "(stereo not drawn)", "values": [
      {"measurement": "IC50", "setting": "[7]", "value": "> 100", "unit": "µM"}
    ]},
    {"smiles": "CCCc1c(-c2ccc(O)c(O)c2)oc2cc(O)cc(O)c2c1=O", "values": [
      {"measurement": "Kinetic_solubility", "setting": "[4]", "value": 13, "unit": "µM"}
    ]},
    {"smiles": "Cc1c(-c2ccc(O)c(O)c2)oc2cc(O)cc(O)c2c1=O", "values": [
      {"measurement": "Kinetic_solubility", "setting": "[4]", "value": 32, "unit": "µM"}
    ]},
    {"smiles": "O=c1cc(CCc2ccc(O)c(O)c2)oc2cccc(O)c12", "values": [
      {"measurement": "half-life", "setting": "[1]", "value": "> 2", "unit": "h"},
      {"measurement": "half-life", "setting": "[2]", "value": "> 1", "unit": "h"},
      {"measurement": "Kinetic_solubility", "setting": "[4]", "value": 67, "unit": "µM"}
    ]},
    {"smiles": "O=c1c(OCCO)c(-c2ccc(O)c(O)c2)oc2cc(O)cc(O)c12", "values": [
      {"measurement": "half-life", "setting": "[1]", "value": "> 2", "unit": "h"},
      {"measurement": "Activity", "setting": "[3]", "value": "Non-Toxic"},
      {"measurement": "half-life", "setting": "[2]", "value": "> 1", "unit": "h"},
      {"measurement": "Kinetic_solubility", "setting": "[4]", "value": 167, "unit": "µM"}
    ]}
  ]
}
